The source of these data is ChEMBL document CHEMBL4334463, “Free Ligand 1D NMR Conformational Signatures To Enhance Structure Based Drug Design of a Mcl-1 Inhibitor (AZD5991) and Other Synthetic Macrocycles” (J Med Chem, 2019).

A short description of data set [1]: Lipophilicity, logD of the compound at pH 7.4. The conditions noted are these: buffer. The format is physicochemical. The essentials: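 Shake-flask partitioning to determine logD, with the aqueous phase at pH 7.4.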
Data set [2] addresses T1, Induced myeloid leukemia cell differentiation protein Mcl-1 (Homo sapiens, UniProt Q07820). As to the kind of experiment: Inhibition of Mcl1 (unknown origin) by TR-FRET assay.
Target sequence in this assay (Q07820 whole entry): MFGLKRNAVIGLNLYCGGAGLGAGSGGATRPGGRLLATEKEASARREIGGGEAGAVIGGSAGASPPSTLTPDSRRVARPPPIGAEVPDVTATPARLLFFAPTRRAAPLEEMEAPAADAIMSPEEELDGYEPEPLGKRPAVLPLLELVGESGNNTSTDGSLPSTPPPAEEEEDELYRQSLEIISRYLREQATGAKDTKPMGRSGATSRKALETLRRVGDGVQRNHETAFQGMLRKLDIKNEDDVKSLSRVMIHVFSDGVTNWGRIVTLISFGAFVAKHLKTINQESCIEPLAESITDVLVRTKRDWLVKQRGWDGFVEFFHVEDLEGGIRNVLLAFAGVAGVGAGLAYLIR
The target in data set [3] is T1, Induced myeloid leukemia cell differentiation protein Mcl-1. Nature of the data set: Binding affinity to Mcl-1 (unknown origin) by SPR assay. (In general: In SPR one partner is held on a chip, and binding of the other changes the refractive index at the surface.)
Target sequence in this assay (Q07820 whole entry, looked up): as the sequence (Q07820 whole entry) above
Data set [4] addresses T2, B-cell lymphoma 6 protein (Homo sapiens, UniProt P41182). As to the kind of experiment: Inhibition of Bcl6 (unknown origin) by TR-FRET assay. (In general: In TR-FRET formats the signal depends on donor and acceptor labels being close together.)
For data set [5], the target named is T2, B-cell lymphoma 6 protein.
Data set [6] addresses T1, Induced myeloid leukemia cell differentiation protein Mcl-1.
Target sequence in this assay (Q07820 whole entry): as above

Structures are written as SMILES.

As for `Cc1nn(C)c(C)c1-c1cccc2c(CCCOc3cccc4ccccc34)c(C(=O)O)[nH]c12`, the logD in data set [1] came out at 3.6. Moreover, the affinity in data set [2], expressed as Ki, was 290 nM. The affinity in data set [3], expressed as Kd, was 480 nM.

In turn, `C[C@@H]1CCCCN(C)c2cc(n3ncc(C#N)c3n2)Nc2cc3c(c(c2)O1)N(C)C(=O)CC3` had a logD in data set [1] of 4. In data set [4], this compound showed an IC50 of 25 nM.

`Cc1cc(CSCc2nn(C)c(C)c2-c2cccc3c(CCCOc4cccc5ccccc45)c(C(=O)O)[nH]c23)nn1C` returned a logD in data set [1] of 4.2.

In turn, `CNC(=O)C[C@@H](Cc1ccc(Cl)c(Cl)c1)NC(=O)CN1C(=O)[C@@H](NC(=O)C[C@@H](N)Cc2ccc(Cl)cc2)CCc2ccccc21` yielded a pH-dependent lipophilicity (logD) in data set [1] of 3.8. In data set [2], this compound showed a Ki of 1990 nM.

`N#Cc1cnn2c3cc(nc12)N1C[C@H](C[C@H]1CO)OC/C=C/COc1cc(cc2c1NC(=O)CC2)N3`: the T1/2 in data set [5] stood at 2 min. In addition, the logD in data set [1] came out at 2.2.

As for `N#Cc1cnn2c(Nc3ccc4c(c3)CCC(=O)N4)cc(N3CCC[C@H]3CO)nc12`, the log distribution coefficient (logD) in data set [1] was 2.3.

Turning to `CN1CCCCCOc2cc(cc3c2N(C)C(=O)CC3)Nc2cc1nc1c(C#N)cnn21`, the logD in data set [1] is 3.6. In data set [4], this compound returned a half-inhibitory concentration (IC50) of 190 nM.

With `O=C1C[C@@H](Cc2ccc(Cl)c(Cl)c2)NC(=O)CN2C(=O)[C@H](CCc3ccccc32)NC(=O)C[C@H](Cc2ccc(Cl)cc2)NCCCN1`, in data set [1], the logD worked out at 3.7. The affinity in data set [2] corresponds to a Ki of 5210 nM.

In data set [2], `C[C@@H]1CCN(C)C(=O)C[C@@H](Cc2ccc(Cl)c(Cl)c2)NC(=O)CN2C(=O)[C@H](CCc3ccccc32)NC(=O)C[C@H](Cc2ccc(Cl)cc2)N1` gave a Ki of 739 nM.

`CC1CCN[C@@H](Cc2ccc(Cl)cc2)CC(=O)N[C@H]2CCc3ccccc3N(CC(=O)N[C@H](Cc3ccc(Cl)c(Cl)c3)CC(=O)N1C)C2=O` (stereo in doubt; 12) came in with a Ki in data set [2] of 300 nM.

As for `CC1CCN[C@@H](Cc2ccc(Cl)cc2)CC(=O)N[C@H]2CCc3ccccc3N(CC(=O)N[C@H](Cc3ccc(Cl)c(Cl)c3)CC(=O)N1C)C2=O` (stereo in doubt; 11), in data set [2], the Ki worked out at 4960 nM.

Turning to `N#Cc1cnn2c(Nc3ccc4c(c3)CCC(=O)N4)cc(N3CCC[C@H]3CC(=O)O)nc12`, the logD in data set [1] is -0.4.

`CN1CCCN[C@@H](Cc2ccc(S(C)(=O)=O)cc2)CC(=O)N[C@H]2CCc3ccccc3N(CC(=O)N[C@H](Cc3ccc(Cl)c(CCc4ccccc4)c3)CC1=O)C2=O` showed a logD in data set [1] of 4.1. Moreover, in data set [6], the T1/2 was found to be 0.3 min.

`CN1CCCN[C@@H](Cc2ccc(Cl)cc2)CC(=O)N[C@H]2CCc3ccccc3N(CC(=O)N[C@H](Cc3ccc(Cl)c(Cl)c3)CC1=O)C2=O` registered a logD in data set [1] of 4.3. For the same compound, in data set [2], the Ki was determined as 155 nM.

In data set [2], `C[C@H]1CCN(C)C(=O)C[C@@H](Cc2ccc(Cl)c(Cl)c2)NC(=O)CN2C(=O)[C@H](CCc3ccccc32)NC(=O)C[C@H](Cc2ccc(Cl)cc2)N1` gave a Ki of 48 nM.

In data set [1], `N#Cc1cnn2c3cc(nc12)N1CC[C@@H](C1)OC/C=C/COc1cc(cc2c1NC(=O)CC2)N3` showed a logD of 2.4.

The term logD denotes the decadic logarithm of the distribution of all forms, ionised or not, between an organic phase and buffer at a given pH. Read a high logD as a more lipophilic compound. As a reminder, the Ki is a dissociation constant, usually derived from enzyme kinetics or from competition with a known ligand. Lower therefore signals a stronger hold on the target. As a reminder, the Kd is the concentration at which binding is half-saturated. As usually defined, the IC50 is the concentration that inhibits the measured activity by half. Higher therefore signals a need for much substance.
